Compound activity deposited in PubChem BioAssay by Broad Institute.
GASC1 inh – inhibitors of human demethylase GASC-1 KDM4C. Q9H3R0. actives 0.15% (n = 96,000). inhibition, % at 12.5 µM. GST-KDM4C 2-372, H3K9me3 peptide, LANCE TR-FRET;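 active means mean replicate inhibition above about 25%, with at least 55% of replicates also reaching it, limit read from the data, passing the limit was not always enough; inconclusive means only one of those two conditions met; inactive means neither condition met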
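Compound: one test concentration per compound; Material: GST-GASC-1 enzyme fragment 2-372; Amount: GASC-1 enzyme at 10 nM final in reaction; Also added: H3K9me3 peptide substrate, Fe(II), 2-oxoglutarate; Technique: LANCE TR-FRET; Times: 30 min demethylation and 1 h detection at room temperature.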
T cruzi growth-1 – inhibitors of T. cruzi proliferation. T. cruzi beta-gal in NIH3T3, GalScreen luminescence, 90 h. inhibition, % at 8.34 µM. actives 5.9% (n = 77,000). AID 624255;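 active means mean inhibition above about 93%, with at least 55% of replicates each passing it, limit read from the data, passing the limit was not always enough; inconclusive means only one of those two conditions holds; inactive means neither condition holds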
Pf Dd2 growth – P. falciparum Dd2 growth inhibition. SYBR Green, 72 h; hits give low values. activity change, % at 10 µM. actives 2.3% (n = 94,000). AID 1159554; in the data active means activity change below about -80%; inconclusive means no clear call, values can overlap the other calls
IDH1 R132H inh – blocks human IDH1 R132H reductase activity | AID 624101 | inhibition, % at 10 µM | actives 0.18% (n = 70,000) | diaphorase/resazurin fluorescence, 60 min; in the data active means inhibition above about 34%; inconclusive means no clear call, values can overlap the other calls; inactive means below about 11%;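 further: 0% = DMSO and 100% = no enzyme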
Target sequence (O75874 whole entry R132H): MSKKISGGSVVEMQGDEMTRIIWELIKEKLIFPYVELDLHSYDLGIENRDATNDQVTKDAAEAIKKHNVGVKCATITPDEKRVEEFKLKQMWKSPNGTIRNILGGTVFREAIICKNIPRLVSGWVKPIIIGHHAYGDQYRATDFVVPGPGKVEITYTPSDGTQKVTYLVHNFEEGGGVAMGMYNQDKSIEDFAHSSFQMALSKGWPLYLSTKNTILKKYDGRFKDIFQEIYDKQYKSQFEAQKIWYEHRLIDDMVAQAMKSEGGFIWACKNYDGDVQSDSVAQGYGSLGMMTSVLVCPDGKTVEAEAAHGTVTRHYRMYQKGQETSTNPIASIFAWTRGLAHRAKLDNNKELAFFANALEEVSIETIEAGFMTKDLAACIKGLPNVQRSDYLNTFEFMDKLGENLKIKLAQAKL
T cruzi growth-2 – inhibitors of T. cruzi proliferation. shares compounds with T cruzi growth-1. T. cruzi beta-gal in NIH3T3, GalScreen luminescence, 90 h. inhibition, % at 8.35 µM. actives 72% (n = 5,600). AID 651739;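 active means mean replicate inhibition above about 95% and at least 55% of replicates individually reaching it, limit read from the data; inconclusive means only one of the two criteria is met; inactive means neither criterion is met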
T cruzi growth-3 – blocks T. cruzi growth in NIH3T3 host cells; inhibition, % at 2.09 µM; T. cruzi beta-gal in NIH3T3, GalScreen luminescence, 90 h; actives 21% (n = 5,600); shares compounds with T cruzi growth-1;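 active means mean inhibition above about 95%, with at least 55% of replicates also reaching it, limit read from the data; inconclusive means meets just one of the two conditions; inactive means meets neither condition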;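 further: plate controls were neutral control median for no effect and positive control median for full effect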
NIH3T3 tox – cytotoxicity in mouse NIH/3T3 fibroblasts | shares compounds with T cruzi growth-1 | NIH/3T3 viability, CellTiter-Glo ATP luminescence, 90 h | cytotoxicity (signal decrease), % at 8.35 µM | actives 14% (n = 5,600) | AID 651742;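 active means mean signal decrease across replicates above about 35% based on untreated-well scatter, with enough replicates individually passing, limit read from the data; inconclusive means no rule stated though some were filed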;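 further: 0% = median of neutral control wells and 100% = median of positive control wells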
NIH3T3 tox 2 – kills mouse NIH/3T3 fibroblasts | shares compounds with T cruzi growth-1 | NIH/3T3 viability, CellTiter-Glo ATP luminescence, 90 h | inhibition, % at 24.9 µM | actives 56% (n = 5,600) | AID 651744;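 active means mean loss of cell viability signal at or above a set limit, and enough replicates individually reaching it; inconclusive means meets only the mean limit or only the replicate share; inactive means meets neither condition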;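 further: 0% = median of neutral control wells and 100% = median of positive control wells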
Active calls of the source: *; ? = inconclusive; / = no result shown. A selection: hits, their analogues and other compounds. The true share with any hit is near 5.8%.

SMILES | GASC1 inh | T cruzi growth-1 | Pf Dd2 growth | IDH1 R132H inh | T cruzi growth-2 | T cruzi growth-3 | NIH3T3 tox | NIH3T3 tox 2
CCCNC(=O)[C@H]1[C@H](CO)[C@H]2Cn3c(ccc(-c4cccc(F)c4)c3=O)[C@@H]1N2CCC | -1 | 22 | 3 | / | / | / | / | /
Cc1cccc(NC(=O)CCCC(=O)O)c1 | / | / | / | 0 | / | / | / | /
C[C@@H]1CN([C@H](C)CO)C(=O)c2cc(NC(=O)Nc3ccc(C(F)(F)F)cc3)ccc2O[C@@H](C)CCCCO[C@H]1CN(C)C(=O)c1ccccc1 | 0 | ? | -18 | / | 103* | 113* | 3 | 3
Cc1cccc(S(=O)(=O)N[C@@H]2CC[C@@H](CCNC(=O)c3cnccn3)O[C@@H]2CO)c1 | -1 | 33 | 23 | 0 | / | / | / | /
Cc1ccc(S(=O)(=O)N(C)C[C@H]2OCCCC[C@@H](C)Oc3ccc(NC(=O)Nc4ccc(C(F)(F)F)cc4)cc3C(=O)N([C@H](C)CO)C[C@@H]2C)cc1 | -1 | / | -73 | / | / | / | / | /
C[C@H]1CN([C@@H](C)CO)C(=O)c2cc(Br)cnc2O[C@@H]1CN(C)C(=O)CN(C)C | 0 | -15 | 19 | 0 | / | / | / | /
C[C@@H]1CCCCO[C@@H](CN(C)S(=O)(=O)c2cccs2)[C@H](C)CN([C@H](C)CO)C(=O)c2cc(NC(=O)Nc3ccccc3)ccc2O1 | -2 | 112* | / | / | 108* | 76 | -22 | 1
C[C@@H]1CCCCO[C@H](CN(C)S(=O)(=O)c2ccc(Cl)cc2)[C@H](C)CN([C@@H](C)CO)C(=O)c2cc(NC(=O)C3CCCCC3)ccc2O1 | 0 | 108* | -80 | / | 103* | 84 | -8 | 24
O=C(C[C@H]1CC[C@@H](NC(=O)CCN2CCCCC2)[C@H](CO)O1)Nc1ccc(-c2ccccc2)cc1 | 0 | -175 | 13 | 0 | / | / | / | /
C[C@@H]1CN([C@@H](C)CO)C(=O)c2cccc(NC(=O)c3ccncc3)c2O[C@H]1CN(C)Cc1ccc2c(c1)OCO2 | 3 | 103* | -8 | 0 | 97* | 92 | -3 | 27*
Cc1ccc(-c2cc(C(F)(F)F)nn2-c2ccc(S(N)(=O)=O)cc2)cc1 | / | / | / | 0 | / | / | / | /
C[C@@H]1CCCCO[C@H](CN(C)S(=O)(=O)c2cccs2)[C@@H](C)CN([C@@H](C)CO)C(=O)c2cc(NS(=O)(=O)c3ccc(Cl)cc3)ccc2O1 | 0 | 93* | -57 | / | 98* | 99* | -16 | -2
C[C@@H](O)C#Cc1ccc([C@H]2[C@@H](CO)N3CCCCN(C(=O)c4ccc(F)cc4)C[C@H]23)cc1 | 2 | 99* | -30 | / | 102* | 15 | -1 | -12
COc1cccc(CNC(=O)C[C@@H]2CC[C@H](NC(=O)C3CC3)[C@H](CO)O2)c1 | -1 | / | 29 | 0 | / | / | / | /
COc1ccc(NC(=O)Nc2ccc3c(c2)CC(=O)N([C@H](C)CO)C[C@H](C)[C@@H](CN(C)S(=O)(=O)c2c(C)noc2C)O3)cc1 | 1 | 28 | -25 | 0 | / | / | / | /
C[C@H]1CN([C@@H](C)CO)S(=O)(=O)c2ccc(C#CC3CCCC3)cc2O[C@H]1CN(C)C(=O)c1cccc(F)c1 | 0 | 124* | -56 | 3 | 94 | 94 | -3 | 103*
COc1ccccc1CN(C)C[C@@H]1OCc2ccccc2-c2c(n(C)c3ccccc23)C(=O)N([C@H](C)CO)C[C@@H]1C | 2 | / | -1 | / | / | / | / | /
CCCC#Cc1ccc2c(c1)O[C@@H](CN(C)C(=O)c1ccccc1)[C@H](C)CN([C@@H](C)CO)S2(=O)=O | 0 | 96* | -58 | 0 | 102* | 73 | 32 | 62*
COc1ccc(S(=O)(=O)Nc2ccc3c(c2)C(=O)N([C@H](C)CO)C[C@@H](C)[C@H](CN(C)Cc2ccc(Cl)c(Cl)c2)O3)cc1 | 0 | 120* | 1 | / | 102* | 22 | 9 | 104*
